SMILES strings stand for the structures. pIC50, pKi: −log10 of the molar value.

These results are taken from ChEMBL document CHEMBL1143936, “Role of benzimidazole (Bid) in the delta-opioid agonist pseudopeptide H-Dmt-Tic-NH-CH(2)-Bid (UFP-502)” (Bioorg Med Chem, 2008).

For assay [1], the target named is Mu-type opioid receptor (Rattus norvegicus, UniProt P33535). Description: Binding affinity to mu opioid receptor in Sprague-Dawley rat brain membrane. The assay is classed as cell membranes. The method, boiled down: (§1)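 Competition binding at equilibrium (2.5 h, 23 °C) on brain P2 synaptosomal membranes from Sprague-Dawley rats. Membranes were preincubated to strip endogenous opioid peptides and stored at −80 °C in buffered 20% glycerol. Filtration used GFC filters pre-soaked in 0.1% polyethylenimine, washed three times with ice-cold buffered BSA. Five to eight doses were run in duplicate, 3–5 independent membrane preparations each. Ki by Cheng–Prusoff, mean ± SE.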

In assay [2] the target is T1, Delta-type opioid receptor (Mus musculus, UniProt P32300). Nature of the assay: Antagonist activity at delta opioid receptor assessed as DPDPE-stimulated mouse vas deferens contraction. The settings on record: read-out: pA2 (converted). In kind it is functional, tissue-based. The essentials:
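Mouse vas deferens in an organ bath with physiological salt buffer, pH 7.5, electrically stimulated. Antagonism was measured against the δ agonist DPDPE and expressed as pA2 from a Schild plot.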

The species named for assay [3] is Rattus norvegicus. Nature of the assay: Selectivity ratio of Sprague-Dawley rat mu opioid receptor to Sprague-Dawley rat delta opioid receptor. The essentials: (§2)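 Ratio of the Ki values for δ and μ sites, both from the same rat brain synaptosome competition binding assay (2.5 h, 23 °C; Cheng–Prusoff Ki).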
The target of assay [4] is Mu-type opioid receptor (Cavia porcellus, UniProt P97266). Description: Agonist activity at mu opioid receptor assessed as inhibition of electrically-stimulated Hartley guinea pig contraction. In kind it is functional, Hartely. The method, boiled down: (§3)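 Isolated tissues in organ baths of balanced physiological salt buffer, pH 7.5. δ: single mouse vas deferens. μ: 2–3 cm myenteric plexus–longitudinal muscle strips from the small intestine of male Hartley guinea pigs. Read-out was inhibition of electrically evoked contraction; IC50 from dose–response curves, mean ± SE of separate assays. Internal standards were DPDPE (vas deferens) and PL-017 (ileum).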

Assay [5] addresses Delta-type opioid receptor (Rattus norvegicus, UniProt P33533). Nature of the assay: Binding affinity to delta opioid receptor in Sprague-Dawley rat brain membrane. In kind it is cell membranes. The essentials: as §1
The species named for assay [6] is Rattus norvegicus. Nature of the assay: Selectivity ratio of rat delta opioid receptor to rat mu opioid receptor. The essentials: as §2
In assay [7] the target is T1, Delta-type opioid receptor. Nature of the assay: Agonist activity at delta opioid receptor assessed as inhibition of electrically-stimulated mouse vas deferens contraction. In kind it is functional, tissue-based. The method, boiled down: as §3

Sequence of Mu-type opioid receptor (Cavia porcellus, UniProt P97266) (P97266 whole entry): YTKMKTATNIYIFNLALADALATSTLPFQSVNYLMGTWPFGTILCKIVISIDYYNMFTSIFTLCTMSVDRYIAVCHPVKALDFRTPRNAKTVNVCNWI
Sequence of Delta-type opioid receptor (Rattus norvegicus, UniProt P33533) (P33533 whole entry): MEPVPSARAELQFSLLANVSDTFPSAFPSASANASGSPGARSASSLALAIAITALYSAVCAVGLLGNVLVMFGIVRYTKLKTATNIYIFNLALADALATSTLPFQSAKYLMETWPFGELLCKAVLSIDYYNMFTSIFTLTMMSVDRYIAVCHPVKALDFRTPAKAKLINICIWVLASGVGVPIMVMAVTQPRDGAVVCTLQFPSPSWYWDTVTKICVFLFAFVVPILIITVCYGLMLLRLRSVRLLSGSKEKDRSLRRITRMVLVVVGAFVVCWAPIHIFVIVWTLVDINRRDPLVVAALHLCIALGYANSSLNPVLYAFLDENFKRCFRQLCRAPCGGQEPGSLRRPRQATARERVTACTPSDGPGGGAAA
T1 sequence (P32300 whole entry): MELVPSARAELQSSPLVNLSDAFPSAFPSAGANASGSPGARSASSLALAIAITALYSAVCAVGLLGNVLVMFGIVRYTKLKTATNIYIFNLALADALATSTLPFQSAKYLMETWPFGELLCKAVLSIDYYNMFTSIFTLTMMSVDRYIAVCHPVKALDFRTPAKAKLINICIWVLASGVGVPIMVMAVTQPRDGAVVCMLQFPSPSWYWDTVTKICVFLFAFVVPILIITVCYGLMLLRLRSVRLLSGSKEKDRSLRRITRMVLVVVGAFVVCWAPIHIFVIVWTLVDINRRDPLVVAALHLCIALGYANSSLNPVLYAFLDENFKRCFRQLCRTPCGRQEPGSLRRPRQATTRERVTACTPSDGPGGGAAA
Sequence of Mu-type opioid receptor (Rattus norvegicus, UniProt P33535) (P33535 whole entry): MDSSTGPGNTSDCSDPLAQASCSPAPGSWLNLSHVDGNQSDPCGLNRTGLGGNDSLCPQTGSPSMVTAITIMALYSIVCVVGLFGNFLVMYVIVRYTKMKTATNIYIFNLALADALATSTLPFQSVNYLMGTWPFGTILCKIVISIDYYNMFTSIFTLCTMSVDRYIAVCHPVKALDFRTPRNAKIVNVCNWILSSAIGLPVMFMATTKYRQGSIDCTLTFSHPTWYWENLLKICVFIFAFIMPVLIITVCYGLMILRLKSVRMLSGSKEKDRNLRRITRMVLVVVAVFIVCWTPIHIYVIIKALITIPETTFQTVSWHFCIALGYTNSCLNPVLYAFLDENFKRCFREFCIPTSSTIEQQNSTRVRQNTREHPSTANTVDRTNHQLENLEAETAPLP

As for `Cc1cc(O)cc(C)c1C[C@H](N)C(=O)N1Cc2ccccc2C[C@H]1C(=O)NCc1nc2ccccc2s1`, the pKi (in general, the negative decadic logarithm of the Ki, by convention in mol/L) in assay [1] was 8.97; in assay [5], 9.84. Besides, in assay [2], the Kb was 0.427 nM. In assay [3], the Ratio Ki came out at 7.3. In addition, in assay [4], the pIC50 (commonly −log10 of the IC50, conventionally taken in molar units) is 6.89.
With `Cc1cc(O)cc(C)c1C[C@H](N)C(=O)N1Cc2ccccc2C[C@H]1C(=O)NCc1nc(-c2ccccc2)c[nH]1`, the pKi in assay [1] was 8.17; in assay [5] it was 9.35. Besides, the Kb in assay [2] was 0.398 nM. Moreover, the Ratio Ki in assay [3] came to 15. In addition, the pIC50 in assay [4] is 6.81.
With `Cc1cc(O)cc(C)c1C[C@H](N)C(=O)N1Cc2ccccc2C[C@H]1C(=O)NCC1Cc2ccccc2C1`, the pKi in assay [1] is 9.80; in assay [5], 9.70. Besides, the Ratio Ki in assay [6] was 1.2. The results for the pIC50 in assay [4] and in assay [7] were 7.55 and 6.89, respectively.
For `Cc1cc(O)cc(C)c1C[C@H](N)C(=O)N1Cc2ccccc2C[C@H]1C(=O)NCc1ncc[nH]1`, the values for the pKi in assay [1] and in assay [5] were 8.93 and 9.94, respectively. In addition, the Ratio Ki in assay [3] is 10. Moreover, the pIC50 in assay [4] was 6.95; in assay [7] it was 8.44.
Consider `Cc1cc(O)cc(C)c1C[C@H](N)C(=O)N1Cc2ccccc2C[C@H]1C(=O)NCc1cc2ccccc2[nH]1`, for which the values for the pKi in assay [1] and in assay [5] were 9.15 and 10.18, respectively. Besides, the Kb in assay [2] was 0.355 nM. Also, the Ratio Ki in assay [3] is 10.6. In addition, in assay [4], the pIC50 is 6.68.
For `Cc1cc(O)cc(C)c1C[C@H](N)C(=O)N1Cc2ccccc2C[C@H]1C(=O)NCc1nc2ccccc2o1`, the pKi in assay [1] was 8.85; in assay [5], 9.55. Also, in assay [2], the Kb was 0.38 nM. For the same compound, the Ratio Ki in assay [3] worked out at 5. The pIC50 in assay [4] was 6.77.
Turning to `Cc1cc(O)cc(C)c1C[C@H](N)C(=O)N1Cc2ccccc2C[C@H]1C(=O)NCc1nc2ccccc2[nH]1`, the pIC50 was 7.45 in assay [4] and 9.03 in assay [7].
